Compound activity from PubChem BioAssay.
MC4R antagonist: MC4R antagonists of cAMP signaling, primary screen, cell-based, TR-FRET, antagonist arm of biased-ligand search; Melanocortin receptor 4 (Homo sapiens), P32245; MC4R-expressing cells, MTII-stimulated cAMP, LANCE TR-FRET; inhibition, % at 6.5 µM; hit rate 0.48% among 360,000; AID 540295, 2011;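 active means inhibition above its plate's cutoff, the mean of tested wells on that plate plus 3 SD, cut at about 29% in these data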;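 further: 0% = Melanotan II alone and 100% = Melanotan II plus saturating MCL0020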
Target sequence (P32245 whole entry, looked up): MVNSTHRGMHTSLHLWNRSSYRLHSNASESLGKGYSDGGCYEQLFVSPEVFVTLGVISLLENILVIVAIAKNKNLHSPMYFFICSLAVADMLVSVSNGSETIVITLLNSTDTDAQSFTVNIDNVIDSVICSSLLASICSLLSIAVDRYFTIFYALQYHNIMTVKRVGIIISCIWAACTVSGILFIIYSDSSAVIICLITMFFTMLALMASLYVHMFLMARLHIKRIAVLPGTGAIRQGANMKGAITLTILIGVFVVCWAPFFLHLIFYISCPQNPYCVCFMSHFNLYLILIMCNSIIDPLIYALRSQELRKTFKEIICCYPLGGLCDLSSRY
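material = U2OS cells stably expressing human melanocortin 4 receptor (MC4R) | also added = Melanotan II challenge | dosing = single nominal compound dose of 6.5 µM | detection = TR-FRET with Eu-cAMP and labeled anti-cAMP, 671 nm | replication = singlicate | timing = compound 30 min, challenge 1 h, detection 1 h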
Exocytosis inh: LAMP-1 surface exposure blockers, TALL-104 cells – cell-based, flow cytometry, MLPCN library, primary screen; hit rate 0.66% among 360,000; inhibition, % at 10 µM; AID 651702, 2012; TALL-104 LAMP-1 surface exposure; cells stimulated with thapsigargin and PMA;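 active means inhibition above about 55%, limit read from the data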
EP2 mod: EP2 receptor modulators, cAMP readout, primary screen, cell-based, HTRF cAMP, PGE2 stimulation. EP2-expressing cells, cAMP HTRF FRET, PGE2 co-stimulation. induction, % at 25 µM. hit rate 0.83% among 260,000. AID 940, 2007;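 active means compounds whose cAMP rise, as percent of the full-agonist control response, exceeds 60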;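 further: rat C6 glioma line stably carrying human EP2 under a CMV promoter; the protocol text gives 20 µM as final concentration; 100% = response of wells given 1 µM PGE2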
EP2 antag: human EP2 receptor antagonists, primary screen, TR-FRET cAMP, C6 glioma cells; Prostaglandin E2 receptor EP2 subtype (Homo sapiens), P43116; C6 glioma cells expressing human EP2; cells stimulated with saturating PGE2; inhibition, % at 25 µM; hit rate 0.52% among 260,000; AID 1422, 2008;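 active means percent inhibition above 40 after rounding to a whole number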;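 further: rat C6 glioma host cells with rolipram phosphodiesterase inhibitor present; the protocol text gives 20 µM as final concentration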
T cell HTS: modulators of CD8 T cell-vesicle binding, primary screen, mouse 2C CD8+ T cells, flow cytometry | 2C CD8+ T cell-vesicle binding; stronger effect = lower value | response (vesicle binding), % at 7 µM | hit rate 0.068% among 330,000 | AID 2052, 2009;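 active means response, share of CD8 T cells binding vesicles, and their 90th percentile fluorescence all below set limits, cut at about 80% in these data, passing the limit was not always enough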;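 further: values below 100% mean blocked vesicle binding to the CD8+ T cells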
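Read-out – percent CD8+ FL2 mean versus row control · System – murine 2C transgenic CD8+ T lymphocytes · Times – 1.5 h cell–vesicle binding at 37 °C, then 20 min icy labelling · Control set – naked vesicles low, QL9 vesicles with vehicle high · Detection – cytometric PE anti-B7-1 and Alexa647 anti-CD8 signals after 1% paraformaldehyde fixation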
MC4R ag barr: MC4R agonists recruiting beta-arrestin, primary screen, cell-based, luminescence, agonist arm of biased-ligand search; Melanocortin receptor 4 (Homo sapiens), P32245; U2OS MC4R beta-arrestin complementation; percent of melanotan II response, DMSO zero; activation, % at 8.9 µM; hit rate 0.98% among 360,000; AID 540308, 2011;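 active means activation above a per-plate cutoff, the mean activation of sample wells on that plate plus 3 SD, cut at about 8% in these data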
The depositor's hits bear a star; i = inactive; nt = no result shown; ! = a repeat was not active. Only some compounds are listed: those with a hit (about 2.6% of all), similar ones and a draw of the others.

SMILES	MC4R antagonist	Exocytosis inh	EP2 mod	EP2 antag	T cell HTS	MC4R ag barr
C[C@]12CCC3C(CCC4=CC(O)CC[C@@]43/C=N/O)C1(O)CCC2C1=CC(=O)OC1 (some centres not stated)	0	-22	nt	nt	312	39*
Fc1ccc(CCNCc2ccc(Cl)c(Cl)c2)cc1	1	-4	-28	-1	345	8.7*
Cc1ccc(Sc2ccc(C=C3C(=O)N(C)C(=O)N(C)C3=O)o2)cc1	1	74*	-15	24	301	-2
CC12CC[C@H]3[C@@H](CCC4(O)C[C@H](O)CCC34/C=N/NC(=O)c3ccccc3Cl)C1(O)CCC2C1=CC(=O)OC1 (some centres not stated)	4	-3	7	3	110	-1
CCCCN=C[C@]12CCC(O)CC1(O)CCC1[C@@H]2CC[C@]2(C)[C@H](C3C=CC(=O)O3)CCC12O (some centres not stated)	-2	8	nt	nt	490	35*
Cc1cccc(NP(=O)(Oc2ccccc2F)Oc2ccccc2F)c1C	-3	2	65*	7	155	-1
O=C1N[C@H](Cc2ccccc2)C(=O)N2[C@@H]3[C@H](C[C@@H]12)c1ccccc1N3OOSc1ccccc1	5	-1	nt	21	631	-1
Cc1nc2ccccc2c(=O)n1-c1nccs1	nt	-6	nt	nt	nt	nt
COc1ccc(NC(=O)[C@@H](NC(=O)N2C[C@H]3C[C@@H](C2)c2cccc(=O)n2C3)C(C)C)cc1	4	-6	nt	nt	140	-1
COc1cc2c3cc1Oc1c(O)c(OC)cc4c1[C@@H](Cc1ccc(cc1)Oc1cc(ccc1O)C[C@@H]3N(C)CC2)N(C)CC4	nt	nt	-7	48*	nt	nt
CO[C@H]1[C@H](O)[C@@H](O[C@@H]2[C@@H](Oc3cccc4c(O)c5c(=O)oc6ccc(C)c7c(=O)oc(c34)c5c67)O[C@@H](C)[C@H](O)[C@H]2O)O[C@@H](C)[C@@H]1O	nt	nt	8	44*	nt	nt
Oc1ccccc1C1NCc2ccccc2-n2cccc21 (configuration not stated)	1	8	nt	nt	228	2
CCCN1CCC[C@@H]2Cc3nc(N)ncc3C[C@H]21	nt	nt	66*	15	284	nt
CN(C)C(=S)SSC(=S)N(C)C	-5	41	-37	125*	233	-2
C=CCn1c(C)c(C=C2C(=O)NC(=O)NC2=O)c2ccccc21	-1	3	nt	nt	179	0
Cc1cc2c(C(C)C)c(O)c(O)c(C=O)c2c(O)c1-c1c(C)cc2c(C(C)C)c(O)c(O)c(C=O)c2c1O	14	23	7	47*!	nt	9.5*
Cn1c(=O)c2[nH]cnc2n(C)c1=O.[CH2-][C@H](Cc1cccc2cc(C(=O)O)c(=O)oc12)OC.[Hg].[OH-]	nt	nt	29	59*	nt	nt
O=C1NC(=O)N(c2ccccc2)C(=O)/C1=C\C=C\c1ccccc1	14	8	-43	21	714	1
CC(=O)OC1=CC2=CC[C@H]3[C@@H]4CCC(=O)[C@@]4(C)CC(=O)[C@]3(S)[C@]2(C)CC1	nt	nt	-1	63*	nt	nt
CC1=CC(=O)c2c(O)cccc2C1=O	nt	nt	-34	79*	nt	nt
Fc1ccccc1N1CCN(Cc2c(F)cccc2F)CC1	2	-1	13	7	338	5
Cc1cc(C(=O)OCC(=O)Nc2ccccc2F)c(C)n1C1CC1	6	-1	nt	nt	nt	1
Cc1ccc(OP(=O)(O)Oc2ccc(C)cc2)cc1	3	0	nt	7	i	-1
O=C1NC(=O)C(=Cc2ccc(-c3cc(Cl)ccc3[N+](=O)[O-])o2)C(=O)N1	19	61*	-59	42*	nt	-4
Cc1ccc(-c2nc3ccccc3c(=O)n2-c2nccs2)cc1	-3	-2	-1	0	53	9.2*
CN1C2CCC1/C(=C/c1ccccn1)C(=O)/C2=C\c1ccccn1	6	64*	-81	23	209	-2
